Non-standard residues stand in square brackets, D forms with d. Residues, ends and D or L forms follow the SMILES beside them. d2Nal = N[C@H](Cc1ccc2ccccc2c1)C(=O)O
Experiments:
Candida albicans = experiment: Inhibition of Candida albicans colony forming units (CFU) at 1e-4 M compound; type: functional
Outline: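 Six C. albicans isolates (five clinical, ATCC 24433), grown 48 h at 32 °C in Sabouraud-dextrose broth, washed and held in distilled water. 1 × 10^6 cells exposed to peptide at 10^-4 M final, 2 h at 37 °C; water controls. Diluted, plated on blood agar for 48 h at 37 °C, colonies counted manually. Kill = 100 − (test CFU/control CFU × 100). Triplicates, two independent experiments.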

PBMC = experiment: Inhibition of tumor necrosis factor alpha release by endotoxin stimulated human peripheral blood mononuclear cells at 1e-4 M; type: functional
Outline: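 Human PBMC from five normal donors, isolated by Ficoll-Hypaque density centrifugation, washed in PBS and kept in RPMI 1640 with HEPES, glutamine, 10% FCS and penicillin/streptomycin. Cells at 2.5 × 10^5 per well were held 24 h at 37 °C, 5% CO2 with E. coli 055:B5 endotoxin 1 ng/mL plus peptide 10^-4 M. Supernatant TNF-α measured by immunoassay; % inhibition versus saline control, mean ± SD.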

Row | SMILES | Inhibition (Candida albicans) | Inhibition (PBMC)
1 | CC(C)[C@H](NC(=O)[C@H](Cc1ccccc1)NC(=O)[C@H](CCCCN)NC(=O)CNC(=O)[C@H](Cc1c[nH]c2ccccc12)NC(=O)[C@H](CCCN=C(N)N)NC(=O)[C@@H](Cc1ccc2ccccc2c1)NC(=O)[C@H](C)N)C(N)=O | 62.8% | <10%
2 | NC(=O)[C@H](Cc1c[nH]c2ccccc12)NC(=O)[C@H](CCCN=C(N)N)NC(=O)[C@@H](Cc1ccc2ccccc2c1)NC(=O)[C@@H](N)Cc1c[nH]cn1 | 43% | 13.9%
3 | CC(C)[C@H](NC(=O)[C@H](Cc1ccccc1)NC(=O)[C@H](CCCCN)NC(=O)CNC(=O)[C@H](Cc1c[nH]c2ccccc12)NC(=O)[C@H](C)NC(=O)[C@@H](Cc1ccc2ccccc2c1)NC(=O)[C@@H](N)Cc1c[nH]cn1)C(N)=O | 95.7% | 23%
4 | CC(C)[C@H](NC(=O)[C@H](Cc1ccccc1)NC(=O)[C@H](CCCCN)NC(=O)CNC(=O)[C@H](C)NC(=O)[C@H](CCCN=C(N)N)NC(=O)[C@@H](Cc1ccc2ccccc2c1)NC(=O)[C@@H](N)Cc1c[nH]cn1)C(N)=O | 24.9% | 18.1%
5 | CC(C)[C@H](NC(=O)[C@H](Cc1ccccc1)NC(=O)[C@H](CCCCN)NC(=O)CNC(=O)[C@H](Cc1c[nH]c2ccccc12)NC(=O)[C@H](CCCN=C(N)N)NC(=O)[C@H](N)Cc1ccc2ccccc2c1)C(N)=O | 51.4% | <10%
6 | CC(C)[C@H](NC(=O)[C@H](Cc1ccccc1)NC(=O)[C@H](CCCCN)NC(=O)CN)C(N)=O (H-GKFV-NH2) | 5% | <10%
7 | CC(C)[C@H](NC(=O)[C@H](Cc1ccccc1)NC(=O)[C@H](CCCCN)NC(=O)CNC(=O)[C@H](Cc1c[nH]c2ccccc12)NC(=O)[C@H](CCCN=C(N)N)NC(=O)[C@H](C)NC(=O)[C@@H](N)Cc1c[nH]cn1)C(N)=O (H-HARWGKFV-NH2) | 49.9% | <10%
8 | CC(C)[C@H](NC(=O)[C@H](Cc1ccccc1)NC(=O)[C@H](CCCCN)NC(=O)CNC(=O)[C@H](Cc1c[nH]c2ccccc12)NC(=O)[C@H](CCCNC(=N)N)NC(=O)[C@H](Cc1ccccc1)NC(=O)[C@@H](N)Cc1cnc[nH]1)C(N)=O (H-HFRWGKFV-NH2) | 90.8% | <10%
9 | CC(C)[C@H](NC(=O)[C@@H]1CCCN1C(=O)[C@H](CCCCN)NC(=O)CNC(=O)[C@H](Cc1c[nH]c2ccccc12)NC(=O)[C@H](CCCN=C(N)N)NC(=O)[C@H](Cc1ccccc1)NC(=O)[C@@H](N)Cc1c[nH]cn1)C(N)=O (H-HFRWGKPV-NH2) | 59.4% | 12.3%
10 | CC(C)[C@H](NC(=O)[C@H](Cc1ccccc1)NC(=O)[C@H](CCCCN)NC(=O)CNC(=O)[C@H](Cc1c[nH]c2ccccc12)NC(=O)[C@H](CCCN=C(N)N)NC(=O)[C@@H](Cc1ccc2ccccc2c1)NC(=O)[C@@H](N)Cc1c[nH]cn1)C(N)=O (H-H[d2Nal]RWGKFV-NH2) | 99.8% | 18.7%
11 | CC(C)[C@H](NC(=O)[C@@H]1CCCN1C(=O)[C@H](CCCCN)NC(=O)CNC(=O)[C@H](Cc1c[nH]c2ccccc12)NC(=O)[C@H](CCCN=C(N)N)NC(=O)[C@@H](Cc1ccc2ccccc2c1)NC(=O)[C@@H](N)Cc1c[nH]cn1)C(N)=O (H-H[d2Nal]RWGKPV-NH2) | 95.3% | 41.8%
12 | CC(C)[C@H](NC(=O)[C@H](Cc1ccccc1)NC(=O)[C@@H](N)CCCCN)C(N)=O (H-Lys-Phe-Val-NH2) | 2.7% | <10%
13 | CC(C)[C@H](NC(=O)[C@H](Cc1ccccc1)NC(=O)[C@H](CCCCN)NC(=O)CNC(=O)[C@H](Cc1c[nH]c2ccccc12)NC(=O)[C@@H](N)CCCN=C(N)N)C(N)=O (H-RWGKFV-NH2) | 19.3% | <10%
14 | CC(C)[C@H](NC(=O)[C@H](Cc1ccccc1)NC(=O)[C@H](CCCCN)NC(=O)CNC(=O)[C@@H](N)Cc1c[nH]c2ccccc12)C(N)=O (H-WGKFV-NH2) | 5.7% | <10%
